Measured values reported in ChEMBL document CHEMBL1649161, “Pharmacokinetics of EDP-420 after ascending single oral doses in healthy adult volunteers” (Antimicrob Agents Chemother, 2009).
Values after ≈ are worked out from the molar mass of the structure shown.

Tests used:
[1] = Apparent oral clearance in healthy human plasma at 800 mg, po administered as single dose measured after 120 hrs; format: ADME, organism-based
Outline: (§1)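 Single oral suspension dose in fasted healthy adults (6 per group). Plasma was collected to 120 h and measured by LC-MS/MS (1–1,000 ng/ml). Apparent oral clearance was dose divided by AUC0-∞ (noncompartmental, linear-up/log-down trapezoid extrapolated with Clast/λz); the mean was reported.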

[2] = Elimination rate constant in healthy human plasma at 800 mg, po administered as single dose measured after 120 hrs; format: ADME, organism-based
[3] = Tmax in healthy human plasma at 800 mg, po administered as single dose measured after 120 hrs; format: ADME, organism-based
Outline: (§2)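 Fasted healthy adults (n = 6 per group) took one oral suspension dose. Plasma was sampled from predose through 0.25–120 h postdose and measured by validated LC-MS/MS (lower limit 1 ng/ml). Tmax was read directly from observed concentration–time data using actual sampling times and reported as median with range.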

[4] = test system: Homo sapiens; assay: Toxicity in healthy human assessed as changes in prothrombin time at 100 to 1200 mg, po administered as single dose; format: organism-based; settings: in vivo
Outline: (§3)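 Randomized, double-blind, placebo-controlled single ascending dose study with eight subjects per group (6 drug, 2 placebo of microcrystalline cellulose). Subjects were fasted before dosing. Safety labs were done at 120 h, with a full chemistry panel also at 72 and 96 h for the top dose. Final evaluation on day 8–10, with adverse events recorded.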

[5] = Apparent oral clearance in healthy human plasma at 100 mg, po administered as single dose measured after 120 hrs; format: ADME, organism-based; outline: as §1
[6] = test system: Homo sapiens; assay: Toxicity in healthy human assessed as changes in direct and total bilirubin level at 100 to 1200 mg, po administered as single dose; format: organism-based; settings: in vivo; outline: as §3
[7] = Half life in healthy human plasma at 800 mg, po administered as single dose measured after 120 hrs; format: ADME, organism-based
[8] = Elimination rate constant in healthy human plasma at 400 mg, po administered as single dose measured after 120 hrs; format: ADME, organism-based
[9] = AUC (0 to infinity) in healthy human plasma at 200 mg, po administered as single dose measured after 120 hrs; format: ADME, organism-based; parameters: dose 200 mg, route oral, time infinity
Outline: (§4)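 Healthy adults (6 per dose group) received a single oral suspension after an 8-h fast, with food withheld 4 h. EDTA blood was drawn predose to 120 h. Plasma was protein-precipitated with ACN and assayed by LC-MS/MS (clarithromycin internal standard; range 1–1,000 ng/ml). AUC0-last was computed by linear-up/log-down trapezoid; AUC0-∞ added Clast/λz. Values are noncompartmental means.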

[10] = test system: Streptococcus pneumoniae; assay: Antimicrobial activity against macrolide-resistant Streptococcus pneumoniae carrying mefA and/or ermB genes; format: functional
[11] = test system: Homo sapiens; assay: Toxicity in healthy human assessed as changes in gamma-glutamyl transpeptidase level at 100 to 1200 mg, po administered as single dose; format: organism-based; settings: in vivo; outline: as §3
[12] = Half life in healthy human plasma at 400 mg, po administered as single dose measured after 120 hrs; format: ADME, organism-based
[13] = test system: Homo sapiens; assay: Toxicity in healthy human assessed as incidence of elevated hepatic transaminase levels at 100 to 1200 mg, po administered as single dose; format: organism-based; settings: in vivo; outline: as §3
[14] = Renal clearance in healthy human assessed as cumulative fraction excreted unchanged in urine at 1200 mg, po administered as single dose measured after 48 hrs; format: ADME, organism-based; settings: read-out: Fraction Recovered in urine
Outline: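 After a single oral fasted suspension dose in healthy adults (6 per group), urine was collected in intervals to 48 h and measured by LC-MS/MS. fe0-48 = Ae0-48 (summed interval volume × concentration) / dose × 100%; the mean was reported.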

[15] = AUC (0 to last) in healthy human plasma at 800 mg, po administered as single dose measured after 120 hrs; format: ADME, organism-based; parameters: dose 800 mg, route oral, time 0 - last; outline: as §4
[16] = test system: Homo sapiens; assay: Toxicity in healthy human assessed as changes in physical parameters signs at 100 to 1200 mg, po administered as single dose; format: organism-based; settings: in vivo
[17] = AUC (0 to last) in healthy human plasma at 1200 mg, po administered as single dose measured after 120 hrs; format: ADME, organism-based; parameters: dose 1200 mg, route oral, time 0 - last; outline: as §4
[18] = Cmax in healthy human plasma at 800 mg, po administered as single dose measured after 120 hrs; format: ADME, organism-based; parameters: dose 800 mg, route oral
Outline: (§5)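 Healthy adults (n = 6 per dose) took a single oral suspension fasted (8 h before, 4 h after). Plasma was sampled from 0.25 to 120 h postdose and quantified by validated LC-MS/MS after acetonitrile precipitation (LLOQ 1 ng/ml). Cmax was read directly from observed concentration–time data; the group mean was reported.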

[19] = Renal clearance in healthy human assessed as cumulative fraction excreted unchanged in urine at 400 mg, po administered as single dose measured after 48 hrs; format: ADME, organism-based; settings: read-out: Fraction Recovered in urine
Outline: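 Urine collected predose and over 0–2, 2–4, 4–6, 6–8, 8–12, 12–24 and 24–48 h after a single oral suspension dose, given after an 8-h fast with no food for 4 h after. Volumes measured, stored at −20°C, EDP-420 quantified by LC-MS/MS. fe0-48 = Ae0-48/dose × 100%, where Ae0-48 is the sum of volume × concentration over the intervals. Six active subjects per dose.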

[20] = AUC (0 to infinity) in healthy human plasma at 1200 mg, po administered as single dose measured after 120 hrs; format: ADME, organism-based; parameters: dose 1200 mg, route oral, time infinity; outline: as §4
[21] = test system: Homo sapiens; assay: Toxicity in healthy human assessed as changes in ECG parameters signs at 100 to 1200 mg, po administered as single dose; format: organism-based; settings: in vivo
[22] = Tmax in healthy human plasma at 400 mg, po administered as single dose measured after 120 hrs; format: ADME, organism-based; outline: as §2
[23] = Elimination rate constant in healthy human plasma at 200 mg, po administered as single dose measured after 120 hrs; format: ADME, organism-based
[24] = Half life in healthy human plasma at 1200 mg, po administered as single dose measured after 120 hrs; format: ADME, organism-based
[25] = Renal clearance in healthy human at 200 mg, po administered as single dose measured after 48 hrs; format: ADME, organism-based, Kidney; settings: in vivo, read-out: CL_renal (converted)
Outline: (§6)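 Healthy adults (6 active per dose) got a single oral suspension dose after an 8-h fast, with food withheld 4 h. Urine over 0–48 h in intervals and serial EDTA plasma were assayed by validated LC-MS/MS, with plasma calibration from 1 to 1,000 ng/ml. CLR = Ae0-48 (urine volume × concentration summed) divided by plasma AUC0-48.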

[26] = Apparent volume of distribution in healthy human plasma at 200 mg, po administered as single dose measured after 120 hrs; format: ADME, organism-based
[27] = Renal clearance in healthy human at 400 mg, po administered as single dose measured after 48 hrs; format: ADME, organism-based, Kidney; settings: in vivo, read-out: CL_renal (converted); outline: as §6
[28] = AUC (0 to last) in healthy human plasma at 400 mg, po administered as single dose measured after 120 hrs; format: ADME, organism-based; parameters: dose 400 mg, route oral, time 0 - last; outline: as §4
[29] = Cmax in healthy human plasma at 1200 mg, po administered as single dose measured after 120 hrs; format: ADME, organism-based; parameters: dose 1200 mg, route oral; outline: as §5
[30] = test system: Homo sapiens; assay: Renal clearance in healthy human assessed as cumulative amount excreted in urine at 100 mg, po administered as single dose measured after 48 hrs; format: ADME, organism-based; settings: in vivo
Outline: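 Healthy adults (6 per dose) received a single fasted oral suspension dose. Urine was collected predose and over 0–2, 2–4, 4–6, 6–8, 8–12, 12–24 and 24–48 h intervals, volumes were recorded, and aliquots were stored at −20°C. Samples were assayed by LC-MS/MS. Ae0-48 is the summed volume × concentration over all intervals; the mean was reported.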

Work on `CC[C@H]1OC(=O)[C@H](C)C(=O)[C@H](C)[C@@H](O[C@@H]2O[C@H](C)C[C@H](N(C)C)[C@H]2O)[C@@]2(C)C[C@@H](C)/C(=N\C(C)=O)[C@H](C)[C@@H](OC/C(=N\OCc3ccc(-n4cccn4)nc3)CO2)[C@]1(C)O` [MODITHROMYCIN] yielded a CL/F [1] of 393 mL/min, a k el at 120 h [2] of 1.09e-05 s⁻¹ and a Tmax [3] of 4.26 h. For the same compound, the Activity [4] was “Non-toxic”, the CL/F [5] was 485 mL/min and the Activity [6] was “Non-toxic”. For the same compound, the half-life [7] was 17.6 h, the k el at 120 h [8] was 1.22e-05 s⁻¹ and the AUC(0-inf) [9] was 7710 ng·h/mL. For the same compound, the MIC [10] was 0.25 µg/mL (≈ 0.297 µM), the Activity [11] was “Non-toxic” and the half-life [12] was 15.8 h. For the same compound, the Activity [13] was 23%, the dose excreted at 48 h [14] was 5.84% and the AUC(0-t) at 120 h [15] was 33400 ng·h/mL. For the same compound, the Activity [16] was “Non-toxic”, the AUC(0-t) at 120 h [17] was 37400 ng·h/mL and the Cmax [18] was 1070 ng/mL. The dose excreted at 48 h [19] was 10.5%, the AUC(0-inf) [20] was 38300 ng·h/mL and the Activity [21] was “Non-toxic”. It also gave a Tmax [22] of 3.25 h, a k el at 120 h [23] of 1.22e-05 s⁻¹ and a half-life [24] of 20.1 h. The CL renal at 48 h [25] was 60.3 mL/min, the Vd/F [26] was 589 L and the CL renal at 48 h [27] was 58 mL/min. The AUC(0-t) at 120 h [28] was 14300 ng·h/mL, the Cmax [29] was 1080 ng/mL and the “Amount Recovered in urine” value [30] was 8.57 mg.
